Test results as given in ChEMBL document CHEMBL1933063, “Investigation of chalcones and benzochalcones as inhibitors of breast cancer resistance protein” (Bioorg Med Chem, 2012).

Tests used:
[1] = biological target: ATP-dependent translocase ABCB1 (Homo sapiens, UniProt P08183); experiment: Inhibition of MDR1 in human A2780adr cells assessed as calcein AM accumulation at 10 uM by fluorimetry; assay type: cell-based; conditions: a2780 adr
How it was run: (§1)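 Calcein AM accumulation in A2780adr (P-gp) or 2008 MRP1 cells. Cells washed in Krebs-HEPES buffer, about 30,000 per well, preincubated 30 min with compound at 10 µM final. Calcein AM then added. Fluorescence (ex 485, em 520 nm) read every 60 s up to 90 min at 37 °C. Expressed as percent of vehicle control; n = 3.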

[2] = biological target: Multidrug resistance-associated protein 1 (Homo sapiens, UniProt P33527); experiment: Inhibition of MRP1 overexpressed in human 2008 MRP1 cells assessed as calcein AM accumulation at 10 uM by fluorimetry; assay type: cell-based; conditions: human, 2008, 10 µM; how it was run: as §1
Multidrug resistance-associated protein 1, sequence (P33527 whole entry): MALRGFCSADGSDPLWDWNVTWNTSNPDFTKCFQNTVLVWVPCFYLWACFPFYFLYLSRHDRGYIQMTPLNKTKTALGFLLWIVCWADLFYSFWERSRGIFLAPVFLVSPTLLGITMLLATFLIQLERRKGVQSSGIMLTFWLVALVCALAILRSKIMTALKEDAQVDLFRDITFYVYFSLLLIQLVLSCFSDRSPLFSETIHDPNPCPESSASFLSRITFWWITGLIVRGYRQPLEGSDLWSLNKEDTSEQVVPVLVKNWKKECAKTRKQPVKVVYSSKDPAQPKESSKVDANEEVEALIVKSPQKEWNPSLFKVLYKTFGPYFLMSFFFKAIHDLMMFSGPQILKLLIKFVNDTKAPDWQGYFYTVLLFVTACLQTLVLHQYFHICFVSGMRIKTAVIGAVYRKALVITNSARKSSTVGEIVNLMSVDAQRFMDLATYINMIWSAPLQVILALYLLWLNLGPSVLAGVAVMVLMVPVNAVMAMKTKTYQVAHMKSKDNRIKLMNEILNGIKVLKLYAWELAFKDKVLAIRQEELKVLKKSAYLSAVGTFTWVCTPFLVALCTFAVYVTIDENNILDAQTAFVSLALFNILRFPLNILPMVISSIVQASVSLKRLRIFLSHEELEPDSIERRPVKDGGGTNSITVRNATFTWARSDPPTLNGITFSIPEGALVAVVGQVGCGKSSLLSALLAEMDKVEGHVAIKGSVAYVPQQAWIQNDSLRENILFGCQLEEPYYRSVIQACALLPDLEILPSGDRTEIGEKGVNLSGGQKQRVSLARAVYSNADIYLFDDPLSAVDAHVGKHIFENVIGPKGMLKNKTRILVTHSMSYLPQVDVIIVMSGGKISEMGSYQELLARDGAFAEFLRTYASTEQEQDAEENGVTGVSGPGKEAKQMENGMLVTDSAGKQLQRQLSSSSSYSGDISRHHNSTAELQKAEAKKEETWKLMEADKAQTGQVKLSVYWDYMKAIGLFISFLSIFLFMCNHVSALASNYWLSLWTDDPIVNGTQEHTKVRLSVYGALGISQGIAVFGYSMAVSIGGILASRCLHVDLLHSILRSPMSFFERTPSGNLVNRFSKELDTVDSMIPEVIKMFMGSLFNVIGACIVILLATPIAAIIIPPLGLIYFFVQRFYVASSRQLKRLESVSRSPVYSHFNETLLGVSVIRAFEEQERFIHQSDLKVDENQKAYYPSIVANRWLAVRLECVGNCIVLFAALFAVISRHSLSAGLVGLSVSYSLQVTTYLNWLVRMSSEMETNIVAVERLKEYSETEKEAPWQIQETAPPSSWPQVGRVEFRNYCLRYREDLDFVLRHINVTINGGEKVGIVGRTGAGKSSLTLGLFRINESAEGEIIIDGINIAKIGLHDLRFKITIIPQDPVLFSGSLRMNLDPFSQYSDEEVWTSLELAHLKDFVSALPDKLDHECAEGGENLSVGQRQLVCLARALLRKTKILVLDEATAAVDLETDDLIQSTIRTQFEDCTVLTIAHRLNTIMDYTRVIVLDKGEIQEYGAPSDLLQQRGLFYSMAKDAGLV

[3] = biological target: T1, Broad substrate specificity ATP-binding cassette transporter ABCG2 (Homo sapiens, UniProt Q9UNQ0); experiment: Inhibition of BCRP in human MCF7/MX cells assessed as Hoechst 33342 accumulation preincubated for 30 mins by Fluorometry; assay type: cell-based
T1 sequence (Q9UNQ0 whole entry): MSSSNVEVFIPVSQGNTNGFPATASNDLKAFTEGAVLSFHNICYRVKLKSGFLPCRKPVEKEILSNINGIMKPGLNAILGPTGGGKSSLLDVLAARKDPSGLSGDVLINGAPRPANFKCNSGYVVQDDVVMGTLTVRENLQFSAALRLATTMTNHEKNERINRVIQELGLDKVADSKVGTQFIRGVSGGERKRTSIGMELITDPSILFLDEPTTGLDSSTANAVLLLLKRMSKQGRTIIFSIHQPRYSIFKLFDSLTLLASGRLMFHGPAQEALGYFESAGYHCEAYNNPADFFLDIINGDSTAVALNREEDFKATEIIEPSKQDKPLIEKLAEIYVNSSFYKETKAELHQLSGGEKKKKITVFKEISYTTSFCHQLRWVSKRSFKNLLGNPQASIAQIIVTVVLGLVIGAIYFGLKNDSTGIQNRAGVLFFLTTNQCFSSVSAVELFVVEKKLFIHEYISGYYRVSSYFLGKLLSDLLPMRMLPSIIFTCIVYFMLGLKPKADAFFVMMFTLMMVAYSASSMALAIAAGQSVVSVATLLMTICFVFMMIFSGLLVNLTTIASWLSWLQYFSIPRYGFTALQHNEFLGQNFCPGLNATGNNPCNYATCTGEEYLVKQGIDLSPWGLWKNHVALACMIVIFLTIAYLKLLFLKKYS
How it was run: (§2)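 Cells washed three times in Krebs-HEPES buffer, about 20,000 per well, preincubated with test compound at varied concentrations for 30 min at 37 °C, 5% CO2. Hoechst 33342 then added (final 1 µM). Fluorescence (ex 355, em 460 nm) read every 60 s up to 120 min at 37 °C. KHB background subtracted, 100–109 min mean plotted, four-parameter logistic fit; ≥3 independent experiments.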

[4] = biological target: T1, Broad substrate specificity ATP-binding cassette transporter ABCG2; experiment: Inhibition of human BCRP expressed in MDCK2 cells assessed as Hoechst 33342 accumulation preincubated for 30 mins by fluorimetry; assay type: cell-based, MDCK-II; how it was run: as §2

ATP-dependent translocase ABCB1, sequence (P08183 whole entry): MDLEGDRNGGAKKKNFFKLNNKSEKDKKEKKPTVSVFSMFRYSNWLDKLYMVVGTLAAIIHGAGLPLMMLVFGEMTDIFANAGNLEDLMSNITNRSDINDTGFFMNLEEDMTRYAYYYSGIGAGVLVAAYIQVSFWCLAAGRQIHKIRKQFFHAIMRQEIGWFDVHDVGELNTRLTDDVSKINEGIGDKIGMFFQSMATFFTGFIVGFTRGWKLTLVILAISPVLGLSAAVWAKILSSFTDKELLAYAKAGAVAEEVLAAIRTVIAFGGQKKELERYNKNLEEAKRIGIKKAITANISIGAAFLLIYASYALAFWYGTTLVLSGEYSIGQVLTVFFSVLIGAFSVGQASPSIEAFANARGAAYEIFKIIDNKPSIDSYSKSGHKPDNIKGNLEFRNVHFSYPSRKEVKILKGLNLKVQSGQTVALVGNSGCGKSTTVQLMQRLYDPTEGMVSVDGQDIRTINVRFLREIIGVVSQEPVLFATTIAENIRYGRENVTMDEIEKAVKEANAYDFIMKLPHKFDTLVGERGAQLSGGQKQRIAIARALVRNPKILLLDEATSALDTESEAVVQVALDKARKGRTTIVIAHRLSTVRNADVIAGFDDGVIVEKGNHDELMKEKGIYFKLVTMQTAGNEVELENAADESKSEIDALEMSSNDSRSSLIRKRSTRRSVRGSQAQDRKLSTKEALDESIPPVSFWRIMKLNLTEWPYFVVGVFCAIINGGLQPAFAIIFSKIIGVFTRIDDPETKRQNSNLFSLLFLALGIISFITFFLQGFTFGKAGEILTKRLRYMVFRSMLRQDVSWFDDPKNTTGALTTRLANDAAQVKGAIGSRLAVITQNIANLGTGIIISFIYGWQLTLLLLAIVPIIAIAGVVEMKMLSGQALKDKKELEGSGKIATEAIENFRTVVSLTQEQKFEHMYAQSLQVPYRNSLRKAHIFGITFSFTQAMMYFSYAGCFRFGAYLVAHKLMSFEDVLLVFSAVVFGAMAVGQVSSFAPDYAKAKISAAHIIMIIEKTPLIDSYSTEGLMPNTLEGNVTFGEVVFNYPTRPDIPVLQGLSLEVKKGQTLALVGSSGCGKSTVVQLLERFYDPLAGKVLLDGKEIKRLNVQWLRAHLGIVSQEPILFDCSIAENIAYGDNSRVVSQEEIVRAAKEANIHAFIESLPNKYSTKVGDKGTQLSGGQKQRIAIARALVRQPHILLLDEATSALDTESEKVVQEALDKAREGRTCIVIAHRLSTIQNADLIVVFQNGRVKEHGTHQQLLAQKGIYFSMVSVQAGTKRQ

| Structure (SMILES) | inhibition (INH) [1] | inhibition (INH) [2] | IC50 ([3]; read-out: IC50) [nM] | IC50 ([4]; read-out: IC50) [nM] | IC50 ([3]; mcf7/mx) | IC50 ([4]; mdck-ii) |
| --- | --- | --- | --- | --- | --- | --- |
| O=C(/C=C/c1ccccc1Cl)c1c(O)ccc2ccccc12 | Active | Not Active | 5210 | 5580 | – | – |
| COc1ccc(/C=C/C(=O)c2ccccc2O)cc1 | Active | Not Active | – | – | Not Active | Not Active |
| COc1ccc(/C=C/C(=O)c2ccccc2)cc1OC | Active | Not Active | – | – | Not Active | Not Active |
| O=C(/C=C/c1ccc(Cl)cc1)c1c(O)ccc2ccccc12 | Active | Not Active | – | – | Not Active | Not Active |
| COc1ccc(C(=O)/C=C/c2ccc(Cl)cc2)cc1OC | Active | Not Active | 2720 | 1730 | – | – |
| COc1cccc(/C=C/C(=O)c2ccc(O)cc2O)c1 | Active | Not Active | 2800 | 1940 | – | – |
| COc1ccc(/C=C/C(=O)c2ccccc2O)cc1OC | Active | Not Active | 5070 | 4970 | – | – |
| O=C(/C=C/c1ccc(Cl)c(Cl)c1)c1c(O)ccc2ccccc12 | Active | Not Active | 8780 | 7260 | – | – |
| O=C(/C=C/c1ccccc1Cl)c1ccc2ccccc2c1O | Active | Not Active | – | – | Not Active | Not Active |
| O=C(/C=C/c1ccccc1)c1c(O)ccc2ccccc12 | Active | Not Active | 2770 | 2580 | – | – |
| COc1ccc(C(=O)/C=C/c2ccc(Cl)cc2)c(OC)c1 | Active | Not Active | 3090 | 1130 | – | – |
| COc1ccc(/C=C/C(=O)c2ccc(O)cc2O)cc1OC | Active | Not Active | 930 | 850 | – | – |
| COc1ccc(/C=C/C(=O)c2ccc(OC)cc2OC)cc1 [METOCHALCONE] | Active | Not Active | 2340 | 1910 | – | – |
| O=C(/C=C/c1ccccc1)c1ccccc1O [2'-HYDROXYCHALCONE] | Active | Not Active | – | – | Not Active | Not Active |
| COc1cc(OO)ccc1C(=O)/C=C/c1ccc(Cl)c(Cl)c1 | Active | Not Active | – | – | Not Active | Not Active |
| COc1ccc(/C=C/C(=O)c2ccc(OC)c(OC)c2)cc1 | Active | Not Active | 2190 | 1160 | – | – |
| O=C(/C=C/c1ccc(Cl)cc1)c1ccc2ccccc2c1O | Active | Not Active | – | – | Not Active | Not Active |
| O=C(/C=C/c1ccc(Cl)c(Cl)c1)c1ccc2ccccc2c1O | Active | Not Active | 26100 | 22400 | – | – |
| O=C(/C=C/c1ccccc1Cl)c1ccc(O)cc1O | Active | Not Active | 3210 | 3280 | – | – |
| COc1ccc(C(=O)/C=C/c2ccccc2Cl)cc1OC | Active | Not Active | 11000 | 7800 | – | – |
| COc1ccc(/C=C/C(=O)c2ccc3ccccc3c2O)cc1 | Active | Not Active | 16900 | 9830 | – | – |
| COc1cccc(/C=C/C(=O)c2c(O)ccc3ccccc23)c1 | Active | Not Active | 1930 | 1930 | – | – |
